Measurements taken from paper PMC9426946 (Biochimica et biophysica acta. Proteins and proteomics, 2022).

B1: β-casein: bovine β-casein, protein substrate (protein, UniProt P02666 16-224, looked up)
Beta-casein: RELEELNVPGEIVESLSSSEESITRINKKIEKFQSEEQQQTEDELQDKIHPFAQTQSLVYPFPGPIPNSLPQNIPPLTQTPVVVPPFLQPEVMGVSKVKEAMAPKHKEMPFPKYPVEPFTESQSLTLTDVENLHLPLPLLQSWMHQPHQPLPPTVMFPPQSVLSLSQSKVLPVPQKAVPYPQRDMPIQAFLLYQEPVLGPVRGPFPIIV

Legend:
CTRB1 D236R = CTRB1 D236R (Homo sapiens, UniProt P17538, D236R/Y164H); test: Michaelis-Menten kinetics on p-nitroanilide peptide substrates; type: biochemical; conditions: for kcat/KM, CTRB1 D236R / kcat, CTRB1 D236R / Km: 0.1 M Tris-HCl pH 8.0, 1 mM CaCl2, 0.05% Tween-20; for kcat, CTRB1 D236R / Km: average of two independent measurements; for Km: read-out: KM, CTRB1 D236R
Outline: (§1)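 Suc- and H-Ala-Ala-Pro-Phe-pNA were used at 8–1050 µM, from DMSO stocks calibrated by complete chymotryptic hydrolysis. Reactions were started by adding enzyme to 1 or 5 nM final. p-Nitroaniline release was followed at 410 nm for 3–5 min (ε 8,800 M-1cm-1), with rates taken from linear portions. KM and Vmax came from hyperbolic fits, averaging two independent measurements. Human enzymes were recombinant Y164H forms, ecotin-titrated.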

CTRB2 [1] = target: T1, CTRB2 (Homo sapiens, UniProt Q6GPI1, Y164H); test: as above; type: biochemical; conditions: for kcat/KM, CTRB2 / kcat, CTRB2 / Km: 0.1 M Tris-HCl pH 8.0, 1 mM CaCl2, 0.05% Tween-20; for kcat, CTRB2 / Km: average of two independent measurements; for Km: read-out: KM, CTRB2
Outline: as §1

CTRB1 S242T = CTRB1 S242T (Homo sapiens, UniProt P17538, S242T/Y164H); test: as above; type: biochemical; conditions: 0.1 M Tris-HCl pH 8.0, 1 mM CaCl2, 0.05% Tween-20; for kcat, CTRB1 S242T / Km: average of two independent measurements; for Km: read-out: KM, CTRB1 S242T
Outline: as §1

CTRB1 = CTRB1 (Homo sapiens, UniProt P17538, Y164H); test: as above; type: biochemical; conditions: for kcat/KM, CTRB1 / Km: 0.1 M Tris-HCl pH 8.0, 1 mM CaCl2, 0.05% Tween-20; for Km: read-out: KM, CTRB1, average of two independent measurements
Outline: as §1

bCTRA = bCTRA (Bos taurus, UniProt P00766); test: as above; type: biochemical, bovine; conditions: for kcat/KM, bCTRA / kcat, bCTRA / Km: 0.1 M Tris-HCl pH 8.0, 1 mM CaCl2, 0.05% Tween-20; for kcat, bCTRA / Km: average of two independent measurements; for Km: read-out: KM, bCTRA
Outline: as §1

[2] = target: chymotrypsin B1 (Homo sapiens) (UniProt P17538); conditions: cited from earlier work
human CTRB2 = conditions: read-out: KD on human CTRB2; prior observations; cited from earlier work
CTRB2 [3] = target: T1, CTRB2; test: Casein digestion by chymotrypsins; type: biochemical; conditions: 0.2 mg/mL β-casein, 5 nM enzyme, 0.1 M Tris-HCl pH 8.0, 1 mM CaCl2, 37°C; SDS-PAGE densitometry, two experiments
[4] = relative to Suc-Ala-Ala-Pro-Phe-p-nitroanilide

Sequence of CTRB1 D236R (P17538 19-263 Y164H/D236R): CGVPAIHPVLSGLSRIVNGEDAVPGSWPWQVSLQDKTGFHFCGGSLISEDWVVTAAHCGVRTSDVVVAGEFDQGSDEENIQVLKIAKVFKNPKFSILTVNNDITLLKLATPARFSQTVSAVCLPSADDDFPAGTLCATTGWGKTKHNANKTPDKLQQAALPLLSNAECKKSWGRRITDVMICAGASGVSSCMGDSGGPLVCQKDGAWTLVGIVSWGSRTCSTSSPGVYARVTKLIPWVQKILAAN
Sequence of CTRB1 S242T (P17538 19-263 Y164H/S242T): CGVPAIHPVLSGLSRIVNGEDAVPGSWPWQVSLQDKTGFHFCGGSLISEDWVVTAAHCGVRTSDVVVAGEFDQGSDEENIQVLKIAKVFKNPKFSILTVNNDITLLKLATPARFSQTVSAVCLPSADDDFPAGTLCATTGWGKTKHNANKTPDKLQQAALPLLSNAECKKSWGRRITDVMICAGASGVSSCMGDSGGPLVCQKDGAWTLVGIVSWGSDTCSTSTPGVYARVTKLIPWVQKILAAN
Sequence of CTRB1 (P17538 19-263 Y164H): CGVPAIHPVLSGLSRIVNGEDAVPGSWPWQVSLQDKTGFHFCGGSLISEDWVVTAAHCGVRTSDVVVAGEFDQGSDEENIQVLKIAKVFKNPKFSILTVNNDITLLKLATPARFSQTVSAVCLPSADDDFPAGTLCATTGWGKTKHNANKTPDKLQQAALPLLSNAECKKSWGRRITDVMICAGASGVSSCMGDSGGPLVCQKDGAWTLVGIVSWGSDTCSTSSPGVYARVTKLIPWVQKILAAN
T1 sequence (Q6GPI1 19-263 Y164H): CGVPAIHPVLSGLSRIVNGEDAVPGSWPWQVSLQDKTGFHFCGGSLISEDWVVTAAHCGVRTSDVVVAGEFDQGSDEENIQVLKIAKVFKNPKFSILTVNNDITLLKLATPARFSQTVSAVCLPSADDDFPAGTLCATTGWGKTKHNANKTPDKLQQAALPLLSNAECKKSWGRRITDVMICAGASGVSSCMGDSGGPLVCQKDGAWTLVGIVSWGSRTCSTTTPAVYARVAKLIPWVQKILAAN
Sequence of chymotrypsin B1 (Homo sapiens) (P17538 34-164, chain 2 of 2): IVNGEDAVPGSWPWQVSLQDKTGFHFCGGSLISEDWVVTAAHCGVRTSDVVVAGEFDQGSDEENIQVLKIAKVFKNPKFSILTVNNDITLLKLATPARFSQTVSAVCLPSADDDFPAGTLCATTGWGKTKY
Sequence of chymotrypsin B1 (Homo sapiens) (P17538 167-263, chain 3 of 2): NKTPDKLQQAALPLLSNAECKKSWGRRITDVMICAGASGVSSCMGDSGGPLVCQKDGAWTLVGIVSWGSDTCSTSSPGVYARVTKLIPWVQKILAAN

Molecule	kcat/KM, CTRB1 D236R (CTRB1 D236R) [M⁻¹ s⁻¹]	kcat, CTRB1 D236R (CTRB1 D236R) [s⁻¹]	Km (CTRB1 D236R) [µM]	kcat/KM, CTRB2 (CTRB2 [1]) [M⁻¹ s⁻¹]	kcat, CTRB2 (CTRB2 [1]) [s⁻¹]	Km (CTRB2 [1]) [µM]	kcat/KM, CTRB1 S242T (CTRB1 S242T) [M⁻¹ s⁻¹]	kcat, CTRB1 S242T (CTRB1 S242T) [s⁻¹]	Km (CTRB1 S242T) [µM]	kcat/KM, CTRB1 (CTRB1) [M⁻¹ s⁻¹]	Km (CTRB1) [µM]	kcat/KM, bCTRA (bCTRA) [M⁻¹ s⁻¹]	kcat, bCTRA (bCTRA) [s⁻¹]	Km (bCTRA) [µM]	other results
H-Ala-Ala-Pro-Phe-p-nitroanilide [H-AAPF-pNA]	45000	9.64	214	36000	10.9	304	39000	21.3	550	40000	575	55000	20.3	371	reduction in kcat/KM on removal of the Suc group, CTRB2 (CTRB2 [1]; [4]): 36 fold; reduction in kcat/KM on removal of the Suc group, CTRB1 (CTRB1; [4]): 4 fold
SGPI-2 (from UniProt O46162)	–	–	–	–	–	–	–	–	–	–	–	–	–	–	Kd [2]: 1.1 nM
Schistocerca gregaria proteinase inhibitor 2 [wild-type SGPI-2]	–	–	–	–	–	–	–	–	–	–	–	–	–	–	Kd (human CTRB2): 0.16 nM
Suc-Ala-Ala-Pro-Phe-p-nitroanilide [Suc-AAPF-pNA]	2e+06	36.0	17.9	1.3e+06	26.1	20.4	180000	38.4	220	160000	219	790000	36.9	46.6	kcat/KM of CTRB1 D236R relative to CTRB1 (CTRB1 D236R; more efficient than CTRB1): 12.5 fold; kcat/KM of CTRB2 relative to CTRB1 (CTRB2 [1]; more efficient than CTRB1): 8.1 fold; kcat/KM of bCTRA relative to CTRB1 (bCTRA; more efficient than CTRB1): 5 fold
B1	–	–	–	–	–	–	–	–	–	–	–	–	–	–	digestion activity of CTRB2 relative to CTRB1 (CTRB2 [3]): 2.3 fold
